In the library only some 3.1% were active in any assay of this set; here they are far more common.
Apaf-1 inh = human Apaf-1 inhibition; O14727; reconstituted apoptosome caspase-3 activity, DEVD-Rh110 fluorescence; inhibition, % at 20 µM; 330,000 tested, 0.71% active; AID 489030; active means inhibition of at least 40% at 20 µM
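Material: cell-free apoptosome with Apaf-1, procaspase-3 and caspase-9; Buffer or medium: Hepes pH 7.5 with detergent and BSA; Reagent: cytochrome c trigger plus (Z-DEVD)2-Rh110 caspase-3 substrate; Times: compound with Apaf-1, dATP, procaspase-3 30 min, then 50 min reaction, room temperature; Technique: Rh110 fluorescence intensity.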
pPAFAH FP inh = pPAFAH (human) enzyme inhibition; inhibition, % at 3.39 µM; Q13093; 330,000 tested, 1.5% active; AID 463082; recombinant pPAFAH, FP-rhodamine probe fluorescence polarization;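 active means inhibition above the mean inhibition across the screen plus 3 SD, cut at about 25% in these data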;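 further: inhibitors block binding of the rhodamine activity-based probe so polarization drops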
Target sequence (Q13093 whole entry, looked up): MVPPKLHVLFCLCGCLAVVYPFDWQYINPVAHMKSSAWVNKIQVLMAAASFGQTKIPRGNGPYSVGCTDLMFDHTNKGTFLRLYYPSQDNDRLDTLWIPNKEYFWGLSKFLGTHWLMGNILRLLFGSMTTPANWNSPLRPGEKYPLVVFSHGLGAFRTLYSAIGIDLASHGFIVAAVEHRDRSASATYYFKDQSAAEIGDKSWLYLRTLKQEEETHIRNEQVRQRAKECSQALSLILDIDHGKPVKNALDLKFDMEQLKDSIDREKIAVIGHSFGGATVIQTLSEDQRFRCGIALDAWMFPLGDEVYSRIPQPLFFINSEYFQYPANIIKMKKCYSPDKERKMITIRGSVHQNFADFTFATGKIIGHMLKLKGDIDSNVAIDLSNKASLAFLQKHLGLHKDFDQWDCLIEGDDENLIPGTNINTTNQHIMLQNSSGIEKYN
PAFAH1B3 FP inh = inhibitors of human PAFAH1B3; Q15102; recombinant PAFAH1B3, FP-rhodamine probe, fluorescence polarization; inhibition, % at 3.39 µM; 340,000 tested, 0.28% active;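 active means inhibition above the screen-wide average of all tested compounds plus 3 SD, cut at about 25% in these data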
PAFAH1B2 inh = inhibitors of human PAFAH1B2; P68402; recombinant PAFAH1B2, FP-rhodamine activity probe, fluorescence polarization; inhibition, % at 3.39 µM; 340,000 tested, 1.2% active; AID 492953;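 active means inhibition above the mean of all tested compounds plus 3 SD, cut at about 24% in these data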
Target sequence (P68402 whole entry, looked up): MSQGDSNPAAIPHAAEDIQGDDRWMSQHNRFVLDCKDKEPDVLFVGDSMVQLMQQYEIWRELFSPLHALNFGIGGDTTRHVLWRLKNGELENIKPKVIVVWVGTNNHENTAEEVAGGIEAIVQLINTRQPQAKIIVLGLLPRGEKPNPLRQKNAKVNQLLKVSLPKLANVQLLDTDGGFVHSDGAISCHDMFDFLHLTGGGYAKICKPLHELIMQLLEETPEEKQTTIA
PAFAH2 FP inh = PAFAH2 (human) inhibition. Q99487. recombinant PAFAH2, FP-rhodamine activity probe, fluorescence polarization. inhibition, % at 3.39 µM. 340,000 tested, 0.99% active. AID 492956;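 active means inhibition above the mean over all tested compounds plus 3 SD, cut at about 30% in these data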;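 further: inhibitors block probe labeling of enzyme so polarization drops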
Each line names hits and unclear results; the compound was inactive in the other large screens; ! = not active in a repeat.

Cc1ccc(NC(=O)c2ncn(CC(=O)NCc3ccc4c(c3)OCO4)n2)cc1C	none
CC(NC(=O)CN(C)S(=O)(=O)c1cccc2nsnc12)c1ccccc1 (configuration not stated)	PAFAH1B2 inh 31
Cc1ccccc1C(=O)NCC(=O)NNC(=O)c1cccc(Cl)c1	none
CC(C)CN1CCN(C(=O)CCc2nnc(Cc3c[nH]c4ccccc34)o2)[C@@H](C)C1=O	none (no result: pPAFAH FP inh)
O=C(c1cc([N+](=O)[O-])ccc1N1CCN(S(=O)(=O)c2ccc(Cl)c(Cl)c2)CC1)N1CCOCC1	PAFAH1B2 inh 37
N#CC1=C(SCC(=O)NC23CC4CC(CC(C4)C2)C3)NC(=O)C(C#N)C12CCCCC2 (configuration not stated)	PAFAH1B2 inh 37, PAFAH2 FP inh 33
CC1CCN(S(=O)(=O)c2ccc(NC(=O)CSc3nnnn3C)cc2)CC1	PAFAH1B2 inh 42
Cc1ccc(S(=O)(=O)N2CCN(C(=O)C(Cc3ccccc3)NC(=O)c3ccccc3)CC2)cc1 (configuration not stated)	none
COc1ccc(C#Cc2ccc3c(=O)c4ccccc4n(C)c3c2)cc1	none
Cc1nnc(SCC(=O)Nc2cc(S(C)(=O)=O)ccc2Cl)n1Cc1ccccc1	none
Cc1ccc(S(=O)(=O)N2[C@@H](c3ccc(C#N)cc3)C(C(=O)O)=C[C@H]2CC2CCCC2)cc1	PAFAH1B2 inh 27
O=C(NCC1CCCO1)c1cccc(S(=O)(=O)Nc2ccc(SC(F)F)cc2)c1 (configuration not stated)	pPAFAH FP inh 34
Cc1cc(C)c(OCC(=O)OCC(=O)NCC2CCCCC2)c(C)c1	pPAFAH FP inh 31
O=C(/C=C/c1ccccc1)C1C(=O)c2ccccc2C1=O	none
O=C1CCCN1c1ccc(S(=O)(=O)Oc2ccc(Cl)cc2)cc1[N+](=O)[O-]	PAFAH1B2 inh 69
CCN1C(=O)[C@H]2[C@@H](c3ccc(-c4cccc(Cl)c4)cc3)N[C@@](C)(C(=O)OC)[C@H]2C1=O	pPAFAH FP inh 34
O=C(CSc1ccccn1)C12CC3CC(CC(C3)C1)C2	PAFAH1B2 inh 26.4
CCOC(=O)c1sc(Nc2nc3c(OC)cccc3s2)nc1C	pPAFAH FP inh 30
O=C(Cc1cc(=O)[nH][nH]1)N/N=C/C=C/c1ccccc1	Apaf-1 inh 48!
CC(C)(C)c1[nH]nc2c1C(Cc1ccccc1)C(C#N)=C(N)O2 (configuration not stated)	PAFAH1B2 inh 40
O=C(O)CCn1c(SCCc2ccccc2)nc2ccccc21	none
Cc1ccc(NS(=O)(=O)c2cc(C(=O)NCCSc3ccc(C)cc3)ccc2C)cc1	none
CSC(=O)NC12CC3CC(CC(C)(C3)C1)C2	PAFAH1B2 inh 28.1
CCS(=O)(=O)N1Cc2ccccc2CC1C(=O)Nc1nnc(SCc2ccc(F)cc2)s1 (configuration not stated)	pPAFAH FP inh 25
COc1cc(C2(c3ccc(O)c(OC)c3)C(=O)Nc3c(Br)cc(Br)cc32)ccc1O	PAFAH1B2 inh 24.9
O=C(Nn1cnc2ccccc2c1=O)c1ccc(Cl)c([N+](=O)[O-])c1	none
Cn1c(N)c(C(=O)CSc2nc(C3CC3)n(-c3ccccc3)n2)c(=O)[nH]c1=O	pPAFAH FP inh 31.8
CCN(CC)CCCNc1nc2ccccc2c2[nH]c3ccc(OC)cc3c12	none (no result: Apaf-1 inh, pPAFAH FP inh)
O=c1[nH]c(CN2CCOCC2)nc2ccccc12	none
O=C(O)c1ccc2oc(=O)c(S(=O)(=O)c3ccccc3)cc2c1	PAFAH1B2 inh 26.8
CC(NC(=O)c1cccc(S(=O)(=O)N2CCc3ccccc32)c1)c1ccco1 (configuration not stated)	none
CCCCCC#CCC#CCC#CCC#CCCCC(=O)O	Apaf-1 inh 41, pPAFAH FP inh 61 (no result: PAFAH1B3 FP inh, PAFAH1B2 inh, PAFAH2 FP inh)
COc1ccc(C(=O)NC2CCSc3ccccc32)cc1S(=O)(=O)N1CCOCC1 (configuration not stated)	none
O=c1cc(-c2ccc(O)c(O)c2)oc2cc(O)cc(O)c12	PAFAH1B3 FP inh 39.4, PAFAH1B2 inh 34.0
Cc1nnc(SCCc2ccccc2)[nH]c1=O	none
CC(C)C(NC(=O)CC12CC3CC(CC(C3)C1)C2)C(=O)O (configuration not stated)	PAFAH1B2 inh 25
CCC[C@@H](CN1CCC[C@H]1CN1C(N)=NC[C@H]1CC(C)C)N1C[C@@H]([C@H](C)CC)N(CCCC2CCCC2)C1=N	Apaf-1 inh 53.2
COc1ccc(NC(=O)CSc2nnc(Cc3cccn3C)n2-c2ccc(C)cc2)cc1OC	pPAFAH FP inh 32.3
COc1cc(/C=C/C(=O)O)ccc1OS(=O)(=O)c1c(C)c(C)cc(C)c1C	PAFAH1B2 inh 26
COc1cc(/C=N/NC(=O)c2ccc(-c3ccccc3)cc2)cc(OC)c1OC	none
C[C@@]12C(=O)NCC(=O)N1[C@@H]1c3cc(Br)ccc3OC[C@@H]1[C@@H]2c1ccccc1	none
O=C(OC[C@H]1O[C@@H](OC(=O)c2cc(O)c(O)c(OC(=O)c3cc(O)c(O)c(O)c3)c2)[C@H](OC(=O)c2cc(O)c(O)c(OC(=O)c3cc(O)c(O)c(O)c3)c2)[C@@H](OC(=O)c2cc(O)c(O)c(OC(=O)c3cc(O)c(O)c(O)c3)c2)[C@@H]1OC(=O)c1cc(O)c(O)c(OC(=O)c2cc(O)c(O)c(O)c2)c1)c1cc(O)c(O)c(OC(=O)c2cc(O)c(O)c(O)c2)c1	pPAFAH FP inh 70 (no result: Apaf-1 inh, PAFAH1B3 FP inh, PAFAH1B2 inh, PAFAH2 FP inh)
COc1ccc(-c2cc(-c3c(O)c(OC)c4occc4c3OC)[nH]n2)cc1OC	pPAFAH FP inh 34.4
O=C(c1cc([N+](=O)[O-])ccc1N1CCOCC1)N1CCN(S(=O)(=O)c2cc(Cl)ccc2Cl)CC1	none
Cc1ccccc1NC(=O)COC(=O)C1C2CC3OC(=O)C1C3C2 (configuration not stated)	none
COc1ccc(-n2c(C)nnc2SCC(=O)Nc2ccccc2F)cc1	none
COCCOC1CCN(Cc2cn(Cc3ccccc3)nc2-c2cc3ccccc3o2)CC1	none
Clc1ccc(CNc2nc(CN3CCOCC3)nc3scc(-c4ccccc4)c23)cc1	pPAFAH FP inh 32.8
O=C1C=C(Nc2cccc3cccnc23)c2ccccc2C1=O	Apaf-1 inh 47, pPAFAH FP inh 34
Cc1ccc(Cl)cc1NC(=O)C1CCCN1S(=O)(=O)c1ccc(-c2ccc(=O)[nH]n2)s1 (configuration not stated)	none
O=C(COC(=O)Cc1ccc(Br)cc1)NCC1CCCCC1	pPAFAH FP inh 31
CCOC(=O)CN(c1ccccc1C)S(=O)(=O)c1ccc(Cl)cc1	none
CC(C)c1ccc(CN2CCSCC2)cc1	none
CCOC(=O)C1CCCN(C(=O)c2cc(S(=O)(=O)N3CCCCCC3)ccc2OC)C1 (configuration not stated)	Apaf-1 inh 49
CN1CCCN(Cc2ccccc2Br)CC1	none
Cc1cc(/C=N/n2cnnc2)c(C)n1-c1ccc(OCc2ccccc2F)cc1	pPAFAH FP inh 27.0
COc1ccc(CN(C)C(=O)CCC(=O)N2CCN(S(=O)(=O)c3ccc(Cl)cc3)CC2)c(OC)c1	PAFAH1B2 inh 27 (no result: Apaf-1 inh, pPAFAH FP inh)
CCC(=O)N(Cc1c(C)nn(-c2ccccc2)c1Cl)c1ccc(Cl)cc1	PAFAH1B2 inh 24
O=C(c1ccc(COc2c(F)c(F)cc(F)c2F)o1)N1CCN(c2ccc(Cl)cc2)CC1	none
O=C(NCc1n[nH]c(=S)n1-c1ccc(Br)cc1)c1ccc(S(=O)(=O)N2CCCCC2)cc1	PAFAH1B2 inh 30.2
O=C(c1ccccc1)c1ccc(CN2C(=O)c3ccccc3C2=O)o1	none
COc1ccc(C)cc1S(=O)(=O)NC(C)c1cnn(-c2ccccn2)c1C (configuration not stated)	none

Screening results: PubChem, several laboratories
